Consider seven compounds from ChEMBL document CHEMBL4622955, “Phenyltriazole-functionalized sulfamate inhibitors targeting tyrosyl- or isoleucyl-tRNA synthetase” (Bioorg Med Chem, 2020).

The test system of test [1] is Candida albicans. Description: Antimicrobial activity against Candida albicans at 64 uM by resazurin dye based assay. The class given is functional, organism-based. Background: Resazurin is reduced to fluorescent resorufin, in cell work by metabolically active cells.
The target of test [2] is Isoleucine--tRNA ligase (Escherichia coli K-12) (UniProt P00956). Description: Inhibition of Escherichia coli BL21(DE3) ileRS overexpressed in Escherichia coli Rosetta2(DE3) assessed as reduction in tRNA aminoacylation at 1 uM preincubated with enzyme and substrate for 10 mins prior to ATP addition using 14C-labeled isoleucine and tRNA as substrate by liquid scintillation counting method. The gist of the method:
(§1)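 Radiolabeled aminoacylation with 10 nM IleRS, 25 μM 14C-isoleucine, 500 μM ATP and total E. coli tRNA at 2 mg/mL final. Activity normalized to enzyme without inhibitor. Triplicate measurements.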

Test [3] concerns Escherichia coli. Description: Antimicrobial activity against Escherichia coli at 64 uM by resazurin dye based assay. It is filed as functional, organism-based.
Test [4] concerns the target Isoleucine--tRNA ligase (Escherichia coli K-12) (UniProt P00956). The test is described as follows: Inhibition of Escherichia coli BL21(DE3) ileRS overexpressed in Escherichia coli Rosetta2(DE3) assessed as reduction in tRNA aminoacylation at 0.5 uM preincubated with enzyme and substrate for 10 mins prior to ATP addition using 14C-labeled isoleucine and tRNA as substrate by liquid scintillation counting method. The gist of the method: as §1

Test [5] has as its system Mycobacterium tuberculosis. Description: Antimicrobial activity against Mycobacterium tuberculosis at 64 uM by resazurin dye based assay. It is filed as functional, organism-based. An outline of the steps:
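Non-pathogenic Mycobacterium tuberculosis strain, part of a broader antimicrobial panel; compounds tested up to a maximum concentration of 64 μM.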

For test [6], the target named is Isoleucine--tRNA ligase (Escherichia coli K-12, UniProt P00956). The test is described as follows: Inhibition of Escherichia coli BL21(DE3) ileRS overexpressed in Escherichia coli Rosetta2(DE3) assessed as reduction in tRNA aminoacylation preincubated with enzyme and substrate for 10 mins prior to ATP addition using 14C-labeled isoleucine and tRNA as substrate by liquid scintillation counting method. Particulars: read-out: Ki(app). The gist of the method: as §1
Isoleucine--tRNA ligase, sequence (P00956 whole entry): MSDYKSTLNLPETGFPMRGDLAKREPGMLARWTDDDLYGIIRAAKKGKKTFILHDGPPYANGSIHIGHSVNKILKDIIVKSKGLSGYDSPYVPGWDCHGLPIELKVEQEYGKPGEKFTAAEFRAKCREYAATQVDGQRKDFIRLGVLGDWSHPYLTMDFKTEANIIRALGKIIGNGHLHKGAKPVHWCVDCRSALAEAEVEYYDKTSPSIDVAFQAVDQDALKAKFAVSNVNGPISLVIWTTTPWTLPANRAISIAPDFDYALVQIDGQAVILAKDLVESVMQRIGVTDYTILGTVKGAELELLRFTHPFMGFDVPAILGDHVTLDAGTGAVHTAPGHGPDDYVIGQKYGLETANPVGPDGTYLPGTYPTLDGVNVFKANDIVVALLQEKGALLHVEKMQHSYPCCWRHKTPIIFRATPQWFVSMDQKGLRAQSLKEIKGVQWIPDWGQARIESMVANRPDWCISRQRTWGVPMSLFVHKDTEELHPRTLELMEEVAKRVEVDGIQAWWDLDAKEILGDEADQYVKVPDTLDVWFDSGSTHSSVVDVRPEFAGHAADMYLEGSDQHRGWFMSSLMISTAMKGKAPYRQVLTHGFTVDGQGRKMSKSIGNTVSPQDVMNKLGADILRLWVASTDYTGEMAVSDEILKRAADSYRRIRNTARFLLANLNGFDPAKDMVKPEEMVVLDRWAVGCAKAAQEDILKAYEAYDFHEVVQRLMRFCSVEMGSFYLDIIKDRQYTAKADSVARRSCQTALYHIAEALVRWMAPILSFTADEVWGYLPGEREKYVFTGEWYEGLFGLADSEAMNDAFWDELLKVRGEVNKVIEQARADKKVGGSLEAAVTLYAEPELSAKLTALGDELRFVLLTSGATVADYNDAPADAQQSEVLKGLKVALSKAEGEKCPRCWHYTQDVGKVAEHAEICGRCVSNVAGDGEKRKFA

In test [7] the test system is Staphylococcus aureus. Description: Antimicrobial activity against Staphylococcus aureus at 64 uM by resazurin dye based assay. It is filed as functional, organism-based.
The target of test [8] is T1, Tyrosine--tRNA ligase (Escherichia coli (strain K12)) (UniProt P0AGJ9).
T1 sequence (whole entry): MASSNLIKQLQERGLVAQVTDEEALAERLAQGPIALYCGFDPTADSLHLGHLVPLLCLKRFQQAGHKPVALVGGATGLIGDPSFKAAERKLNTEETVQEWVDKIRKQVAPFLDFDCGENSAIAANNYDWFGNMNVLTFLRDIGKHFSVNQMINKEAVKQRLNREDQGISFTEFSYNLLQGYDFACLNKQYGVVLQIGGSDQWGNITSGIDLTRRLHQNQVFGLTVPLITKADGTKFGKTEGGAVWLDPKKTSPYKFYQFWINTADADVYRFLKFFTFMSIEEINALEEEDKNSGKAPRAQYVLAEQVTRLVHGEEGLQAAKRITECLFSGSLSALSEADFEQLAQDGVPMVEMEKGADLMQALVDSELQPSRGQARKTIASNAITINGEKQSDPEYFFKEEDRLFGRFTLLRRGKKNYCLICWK
The test is described as follows: Inhibition of Escherichia coli BL21(DE3) TyrRS overexpressed in Escherichia coli Rosetta2(DE3) assessed as reduction in tRNA aminoacylation at 5 uM preincubated with enzyme and substrate for 10 mins prior to ATP addition using 14C-labeled tyrosine and tRNA as substrate by liquid scintillation counting method. An outline of the steps: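 TyrRS counterpart of the radiolabeled aminoacylation assay, with test compounds at 5 μM.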

SMILES strings stand for the structures. pKi: −log10 of the molar value. Calls of active or inactive are those of the source. No cut-off for these calls is given here.

Isoleucine--tRNA ligase (Escherichia coli K-12), sequence (P00956 whole entry): as the sequence (P00956 whole entry) above

Usually pKi stands for the Ki on a negative log10 scale, so that one unit is a factor of ten. With `CC[C@H](C)[C@H](N)C(=O)NS(=O)(=O)OC[C@H]1OC[C@@H](CCCn2cc(-c3ccccc3)nn2)[C@H](O)[C@@H]1O`, the result in test [1], in test [3], in test [5] and in test [7] was inactive. Also, the inhibition result in test [2] and in test [4] was “Active” in each case. The pKi in test [6] is 7.06.

With `CC[C@H](C)[C@H](N)C(=O)NS(=O)(=O)OC[C@H]1OC[C@@H](CCn2nnc(-c3ccccc3)n2)[C@H](O)[C@@H]1O`, the result in test [1], in test [3], in test [5] and in test [7] was inactive. Moreover, the inhibition result in test [2] is “Active”.

As to `CC[C@H](C)[C@H](N)C(=O)NS(=O)(=O)OC[C@H]1OC[C@@H](CCn2cc(-c3ccccc3)nn2)[C@H](O)[C@@H]1O`, the result in test [1], in test [3], in test [5] and in test [7] was inactive. Moreover, the inhibition entry in test [2] was “Active”.

Consider `N[C@@H](Cc1ccc(O)cc1)C(=O)NS(=O)(=O)OC[C@H]1OC[C@@H](CCn2nnc(-c3ccccc3)n2)[C@H](O)[C@@H]1O`, for which the result in test [1], in test [3], in test [5] and in test [7] was inactive. The inhibition entry in test [8] was “inactive”.

For `N[C@@H](Cc1ccc(O)cc1)C(=O)NS(=O)(=O)OC[C@H]1OC[C@@H](CCn2cc(-c3ccccc3)nn2)[C@H](O)[C@@H]1O`, the outcome in test [1], in test [3], in test [5] and in test [7] was inactive. Moreover, the inhibition result in test [8] was “inactive”.

On to `CC[C@H](C)[C@H](N)C(=O)NS(=O)(=O)OC[C@H]1OC[C@@H](OCCn2cc(-c3ccccc3)nn2)[C@H](O)[C@@H]1O`, for which the outcome in test [1], in test [3], in test [5] and in test [7] was inactive. In addition, the inhibition entry in test [2] and in test [4] was “Active” throughout. Further, the pKi in test [6] was 6.94.

For the compound `N[C@@H](Cc1ccc(O)cc1)C(=O)NS(=O)(=O)OC[C@H]1OC[C@@H](OCCn2cc(-c3ccccc3)nn2)[C@H](O)[C@@H]1O`, the result in test [1], in test [3], in test [5] and in test [7] was inactive. Moreover, the inhibition result in test [8] is “inactive”.
